Screening data from PubChem.
iPSC survival up: enhancers of human iPSC single-cell survival | hiPSC single-cell survival, ATPlite luminescence; 100% = ROCK inhibitor wells, 0% = DMSO | survival enhancement, % at 20 µM | hit rate 0.044% among 360,000; in the data active = survival enhancement above about 18%;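 note: cells exposed to compounds for 16 hours before the ATP read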
TAG inh: inhibitors of triacylglycerol accumulation. inhibition, % at 12.5 µM. AID 651582. hit rate 0.66% among 230,000. H9c2 cells, Nile Red lipid (TAG) fluorescence; cells loaded with 200 µM oleic acid;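 active = pattern-corrected inhibition of lipid staining of at least 50% with the nuclear-stain viability signal not falling by more than 50%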;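 note: 0% = DMSO wells and 100% = triacsin C control wells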
Rev-erbA mod: modulates human Rev-erb alpha binding to DNA. activity, % at 10 µM. P20393. AID 1259318. Rev-erbα–FITC-DNA binding, fluorescence polarization, 90 min. hit rate 0.79% among 370,000;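 active = activity above about 14%, limit read from the data; passing the limit was not always enough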;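 note: 0% = DMSO wells with 35 nM protein and 100% = DMSO wells with 750 nM protein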
Target sequence (P20393 whole entry, looked up): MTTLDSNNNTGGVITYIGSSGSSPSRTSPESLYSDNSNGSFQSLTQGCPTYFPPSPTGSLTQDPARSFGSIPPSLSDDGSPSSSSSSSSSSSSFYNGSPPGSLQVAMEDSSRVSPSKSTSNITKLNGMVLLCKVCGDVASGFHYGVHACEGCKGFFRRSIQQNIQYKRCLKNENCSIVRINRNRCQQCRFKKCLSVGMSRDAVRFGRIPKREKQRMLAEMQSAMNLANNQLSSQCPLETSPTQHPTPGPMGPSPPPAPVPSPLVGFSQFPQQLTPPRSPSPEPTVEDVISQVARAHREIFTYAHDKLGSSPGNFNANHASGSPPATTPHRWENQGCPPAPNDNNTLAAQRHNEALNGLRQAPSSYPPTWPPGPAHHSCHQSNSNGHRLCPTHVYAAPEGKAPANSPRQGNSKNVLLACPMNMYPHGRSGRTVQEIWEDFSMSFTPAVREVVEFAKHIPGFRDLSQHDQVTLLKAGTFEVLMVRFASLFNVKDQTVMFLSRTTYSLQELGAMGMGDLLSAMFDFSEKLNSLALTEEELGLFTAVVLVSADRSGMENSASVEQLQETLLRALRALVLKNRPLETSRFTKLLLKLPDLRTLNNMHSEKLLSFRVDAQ
PG9 Ab binder: binds the HIV-1 gp120 antibody PG9. TR-FRET gp120-PG9 antibody binding. hit rate 0.43% among 360,000. inhibition, % at 6.7 µM; in the data active = inhibition above about 8.5%
beta cell repl: induces beta-cell replication in MIN6 cells; MIN6 cells proliferation, ATPlite luminescence, 48 h; cells starved in 0.2% serum; 100% = growth in 10% serum; proliferation, % at 10 µM; hit rate 0.29% among 330,000;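 active = compounds whose signal lies at least 3.5 SD above the mean of all wells on their plate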;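 note: 0% = DMSO-treated cells in low-serum medium and 100% = 10% serum control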
T cruzi repl: blocks replication of Trypanosoma cruzi; inhibition, % (concentration not given with the values); AID 1885; hit rate 1.4% among 300,000; T. cruzi beta-gal in NIH3T3, luminescence, 90 h;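 active = mean inhibition across valid replicates above about 55%, limit read from the data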;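 note: signal also drops with host cell toxicity which is not excluded here; 0% = plate median of DMSO wells and 100% = zero luminescence signal; higher percent means less beta-gal luminescence so fewer parasites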
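Assay system: NIH/3T3 fibroblasts plus reporter T. cruzi. Amount: NIH/3T3 cells, 5,000 per well. Buffer or medium: DMEM, 2% fetal bovine serum. Doses: compound pinned at 50 nL/well, DMSO. Schedule: ≥90 h infection period, 3 h prior cell attachment. Signal: luminescent β-galactosidase signal after 60 min lysis. Read-out: parasite load inhibition, %.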
Rev-erbA confirm: Rev-erb alpha (human) modulation, hit confirmation. shares compounds with Rev-erbA mod. activation, % at 25 µM. Rev-erb alpha FITC-DNA binding, fluorescence polarization, 90 min. hit rate 61% among 3,000;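 active = activation at or above a set limit, or at least 3 SD above the negative control mean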;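 note: 0% = 35 nM protein with DMSO and 100% = 750 nM protein high control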
RORg counter: RORgamma DNA-binding activity, dose-response counter-screen. shares compounds with Rev-erbA mod. purified RORgamma protein-FITC-DNA binding, fluorescence polarization. IC50, µM. hit rate 8% among 910;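 active = Compounds whose fitted half-maximal concentration for disrupting protein-DNA binding is below 10 micromolar; the record names Rev-erb in its text, so the target is in doubt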
Active calls of the source: *; ! = not confirmed by another sample. Sampled rows, rich in hits. Any-hit rate of the full collection: about 2.9%.

What do the screens show for `Cc1nn(-c2ccc(Cl)c(Cl)c2)c(=O)c2ccccc12`?
iPSC survival up: -0.9; TAG inh: -2.9; Rev-erbA mod: 48.2*; PG9 Ab binder: -1.4; beta cell repl: 0.2; T cruzi repl: -15.8; Rev-erbA confirm: 41.1*; RORg counter: >40

How did COc1ccc(OC)c(/C=N/NC(=O)c2[nH]ncc2Br)c1 do in these assays?
iPSC survival up: -0.8; TAG inh: 8.3; Rev-erbA mod: 6.7; PG9 Ab binder: -1.8; beta cell repl: -0.6; T cruzi repl: -14.0

Results for CCOc1ncccc1C(=O)Nc1ccc(C(=O)Nc2ccc(OC)cc2)cc1 ?
iPSC survival up: -2.0; TAG inh: 9.2; Rev-erbA mod: 21.5*; PG9 Ab binder: 4.1; beta cell repl: -3.9; Rev-erbA confirm: 13.6

Results for O=C1/C(=C\c2cc(Cl)c(O)c(Cl)c2)SC(=S)N1Cc1ccccc1 ?
iPSC survival up: 0.5; Rev-erbA mod: 67.3*; PG9 Ab binder: 1.5; T cruzi repl: 2.9; Rev-erbA confirm: 50.9*; RORg counter: inactive

Results for CCc1ccc2c(c1)C1(NN=C(c3cccc4ccccc34)S1)C(=O)N2 (stereo unspecified) ?
iPSC survival up: -2.0; TAG inh: 4.3; Rev-erbA mod: 6.8; PG9 Ab binder: 0.0; beta cell repl: -7.0; T cruzi repl: 53.2

Results for COc1ccc(/C(O)=C2/C(=O)C(=O)N(CC3CCCO3)C2c2cccc(OC)c2)cc1 (stereo unspecified) ?
iPSC survival up: 0.2; Rev-erbA mod: -0.9; PG9 Ab binder: 1.6; beta cell repl: -1.0; T cruzi repl: 4.6

How did Cc1cc(-c2nnc3sc(-c4ccc(Cl)cc4Cl)nn23)n[nH]1 do in these assays?
iPSC survival up: -1.9; TAG inh: 25.6; Rev-erbA mod: 45.0*; PG9 Ab binder: 6.5; beta cell repl: -3.5; T cruzi repl: 16.0; Rev-erbA confirm: 39.6*; RORg counter: >40

What do the screens show for `Fc1cccc2sc(Nc3nc4cc5c(cc4s3)OCCO5)nc12`?
iPSC survival up: -3.1; Rev-erbA mod: 33.9*; PG9 Ab binder: -1.9; beta cell repl: 1.3; T cruzi repl: 11.4; Rev-erbA confirm: 35.3*; RORg counter: >40

What do the screens show for `Cc1ccc(C(=O)CSc2nc3ccccc3c(=O)n2-c2ccccc2)s1`?
iPSC survival up: -2.1; TAG inh: -15.1; Rev-erbA mod: 49.1*; PG9 Ab binder: 28.7*; beta cell repl: -1.4; T cruzi repl: 6.9; Rev-erbA confirm: 34.8*; RORg counter: >40

How did CC1=C(C(=O)OC2CCCCCCC2)C(c2ccc(O)cc2)NC(=O)N1 (stereo unspecified) do in these assays?
iPSC survival up: 0.3; Rev-erbA mod: 1.7; PG9 Ab binder: 0.5; beta cell repl: -2.8; T cruzi repl: 11.7

How did CCC(c1ccc(O)cc1)C(CC)c1ccc(O)cc1 (stereo unspecified) do in these assays?
iPSC survival up: 1.6; TAG inh: 0.8; Rev-erbA mod: 33.9*!; PG9 Ab binder: 0.1; beta cell repl: -6.9; Rev-erbA confirm: 40.8*; RORg counter: >40

What do the screens show for `Cc1ccc(N=C(N(C)C)P(=O)(N(C)C)N(C)C)c(C)c1`?
iPSC survival up: -0.2; TAG inh: -11.3; Rev-erbA mod: 7.8; PG9 Ab binder: -2.7; beta cell repl: -1.1; T cruzi repl: -0.8

Results for CN(C)CCCN1C(=O)c2oc3ccccc3c(=O)c2C1c1cccs1 (stereo unspecified) ?
iPSC survival up: -2.1; Rev-erbA mod: -0.2; PG9 Ab binder: 0.2; beta cell repl: -2.9; T cruzi repl: 6.7

What do the screens show for `CSc1nc(N)c(C#N)c(-c2ccc(Cl)cc2)c1C#N`?
iPSC survival up: 4.2; TAG inh: 7.0; Rev-erbA mod: 60.2*; PG9 Ab binder: 1.7; beta cell repl: -2.3; T cruzi repl: 9.5; Rev-erbA confirm: 44.7*; RORg counter: >40

Results for CCN(CC)CCNC(=O)C(=O)Nc1ccc(C(=O)OC)cc1 ?
iPSC survival up: 0.2; TAG inh: 17.8; Rev-erbA mod: -0.7; PG9 Ab binder: -2.0; beta cell repl: -3.9; T cruzi repl: -3.3

Results for CCCSc1nc(SCC(=O)NCc2ccccc2)c2c3c(sc2n1)COC(C)(C)C3 ?
iPSC survival up: -1.6; TAG inh: 56.2*; Rev-erbA mod: 45.3*; PG9 Ab binder: -0.3; beta cell repl: -1.6; T cruzi repl: -20.0; Rev-erbA confirm: 14.7

How did CCn1c(-c2csc(-c3ccccc3)n2)n[nH]c1=S do in these assays?
iPSC survival up: 7.6; TAG inh: 7.0; Rev-erbA mod: -3.9; PG9 Ab binder: -0.6; beta cell repl: 0.6; T cruzi repl: -6.3

Results for Cc1ccc(C(=O)CSc2ncnc3sc4c(c23)CCCC4)cc1 ?
iPSC survival up: 0.3; Rev-erbA mod: 34.3*; PG9 Ab binder: -1.3; beta cell repl: 2.4; T cruzi repl: 26.3; Rev-erbA confirm: 18.4*

Results for COC(=O)c1ccc(CN2CCN(Cc3ccc(C(=O)OC)o3)CC2)o1 ?
iPSC survival up: -1.4; TAG inh: 6.5; Rev-erbA mod: -10.3; PG9 Ab binder: 0.8; beta cell repl: -2.9; T cruzi repl: 7.2

What do the screens show for `O=C(CCc1ccccc1)NC(=S)Nc1ccc2c(c1)C(=O)OC2`?
iPSC survival up: 4.1; TAG inh: -1.5; Rev-erbA mod: 30.7*; PG9 Ab binder: 8.2; beta cell repl: -1.2; T cruzi repl: -2.5; Rev-erbA confirm: 30.1*

How did CCc1ccc2c(c1)NC(=O)C2(C)Cc1ccccc1Cl (stereo unspecified) do in these assays?
iPSC survival up: 1.4; TAG inh: 5.6; Rev-erbA mod: -2.0; PG9 Ab binder: 0.8

How did Nc1ccc(N=Nc2ccccc2)c2ccccc12 do in these assays?
iPSC survival up: -0.3; Rev-erbA mod: 12.1; PG9 Ab binder: -0.7; beta cell repl: -5.1; T cruzi repl: 15.1

How did CC(C)CCNC(=O)c1nn(Cc2ccccc2)c(=O)c2ccccc12 do in these assays?
iPSC survival up: 0.1; Rev-erbA mod: 4.5; PG9 Ab binder: 0.0; beta cell repl: 0.1; T cruzi repl: 7.9

How did CCN1/C(=C/C(C)=C/c2sc3ccccc3[n+]2CC)Sc2ccccc21 do in these assays?
iPSC survival up: -2.1; TAG inh: 104.0; Rev-erbA mod: -9.8; PG9 Ab binder: -25.0; beta cell repl: -5.2; T cruzi repl: 45.3

Results for CCn1c(=O)cc(SCC(=O)NCc2ccc(C)cc2)c2ccccc21 ?
iPSC survival up: -4.1; TAG inh: 0.4; Rev-erbA mod: -0.4; PG9 Ab binder: 1.2; beta cell repl: -2.1; T cruzi repl: 3.7

What do the screens show for `CCc1ccc(OCC(=O)NNC(=O)CSc2ncnc3sc(C)c(C)c23)cc1`?
iPSC survival up: 0.1; Rev-erbA mod: 26.2*; PG9 Ab binder: -0.9; beta cell repl: -2.3; T cruzi repl: -25.4; Rev-erbA confirm: 13.3
